# Screening results as filed in PubChem.
# OX1R antag-1 = antagonists of human orexin 1 receptor (OX1R); 330,000 compounds, 1.8% hits; OX1R-expressing cells, FRET antagonist read-out; AID 485270; inhibition, % at 6.6 µM; in the data active means inhibition mostly above about 38%, no sharp cut-off; inactive means mostly below about 40%;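 further: 0% = agonist challenge alone and 100% = reference antagonist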
# GPR7 antagonist = antagonists of human GPR7 (neuropeptides B/W receptor 1); P48145; GPR7-expressing cells, fluorescence antagonist assay; inhibition, % at 4.4 µM; 290,000 compounds, 1.1% hits; in the data active means inhibition above about 16%, passing the limit was not always enough;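 further: cells stimulated with the agonist NPW; 0% = agonist with vehicle and 100% = vehicle without agonist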
# CHO parental Ca = signal in parental CHO cells, OX1R antagonist counter-screen. parental CHO-K1, ATP-induced calcium, Fluo-8 fluorescence. inhibition, % at 5.6 µM. 330,000 compounds, 0.63% hits;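 active means inhibition above that plate's mean sample inhibition plus 3 SD, cut at about 26% in these data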;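 further: 0% = ATP-challenged DMSO wells and 100% = DMSO wells without ATP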
#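 Test system: parental CHO cells; detection: calcium-sensitive Fluo-8 fluorescence; evaluation: percent inhibition of calcium signal; also added: ATP as calcium-mobilizing challenge; repeats: one well per compound; control set: ATP-challenged DMSO wells low, unchallenged DMSO wells high; compound: single nominal dose of 5.6 µM per compound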
# GalR3 antagonist = antagonists of human GalR3; inhibition, % at 3 µM; HEK293 GalR3-CNG cAMP membrane potential fluorescence; galR3 body fused to GalR1 C-terminus; 360,000 compounds, 0.44% hits; O60755;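 active means inhibition above the screen-wide average plus 3 SD, cut at about 13% in these data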;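 further: forskolin and galanin both at EC90 stimulate the cells; cAMP rise reported by CNG channel membrane potential dye signal; 0% = forskolin plus galanin with DMSO and 100% = forskolin alone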
# Target sequence (O60755 1-299 limits assumed): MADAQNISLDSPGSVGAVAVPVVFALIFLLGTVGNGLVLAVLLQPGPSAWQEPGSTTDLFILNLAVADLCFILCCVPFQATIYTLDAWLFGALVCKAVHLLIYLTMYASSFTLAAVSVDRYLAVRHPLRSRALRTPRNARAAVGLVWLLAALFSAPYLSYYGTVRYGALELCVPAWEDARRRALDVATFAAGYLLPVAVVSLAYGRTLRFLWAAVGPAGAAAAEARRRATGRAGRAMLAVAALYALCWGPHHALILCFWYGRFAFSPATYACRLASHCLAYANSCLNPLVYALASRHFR
# OX1R antag-2 = antagonists of human orexin 1 receptor; 330,000 compounds, 0.43% hits; inhibition, % at 5 µM; O43613; CHO/OX1R cells, Fluo-8 calcium fluorescence, orexin A;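 active means inhibition above its plate's threshold, mean inhibition of all tested compounds on the plate plus 3 SD, cut at about 37% in these data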;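 further: 0% = orexin A challenge wells and 100% = SB-334867-A antagonist wells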
# * hit, by the source's call; . = no result given. Rows were chosen to be rich in hits. Some 3.1% of all compounds tested hit in one or more screens of this group.
SMILES,OX1R antag-1,GPR7 antagonist,CHO parental Ca,GalR3 antagonist,OX1R antag-2
COC(=O)c1c(C)oc2ccc(N(C(=O)c3ccncc3)S(=O)(=O)c3ccc(C)cc3C)cc12,23,-7,38*,-14,35
O=C(c1ccccc1)N1CCN(c2ccccc2)CC1,.,.,.,-6,.
O=C1Nc2ccc(Br)cc2/C1=C/C1CC=CCC1 (stereo not drawn),21,-1,33*,2,-16
Cc1ccc(Nc2ncnc3c2oc2ccccc23)cc1,54,-8,-6,-5,-15
C[C@@H]1ON(C)[C@H]2C[C@H]3c4cc(-c5ccccc5)ccc4CCN3C[C@@H]12,.,.,.,-5,.
COc1cc(CCC(C)=O)ccc1OC(=O)c1c(-c2c(F)cccc2Cl)noc1C,.,.,.,-7,.
Cc1ccc(Cl)cc1N1CCN(C(=O)CNC(=O)c2ccc(Br)o2)CC1,0,.,-15,-8,-16
COc1ccc(C(=O)NCC(=O)N/N=C(C)\C=C\c2ccccc2)cc1OC,18,-15,-13,-10,-29
CCC(=O)c1ccc(OCC(=O)NC2CCCC2)cc1,8,.,-6,-2,-13
O=C(CSc1nc2ccccc2c(=O)n1NC(=O)Cc1ccccc1)NCc1ccccc1,46*,-7,-7,-4,-11
O=C(Nc1ccccc1Cl)N1CCCN(c2nc(-c3ccccc3)ns2)CC1,74*,-19,1,-5,15
Nc1ccccc1-c1nc2ccccc2s1,21,-9,-22,4,-18
O=c1cc(/C=C/c2ccccc2)oc2c1ccc1ccccc12,56*,-8,-26,2,-25
COc1ccc(-c2csc(NC(=O)c3cc(=O)c4ccccc4o3)n2)cc1OC,8,-19,-10,-4,-15
COc1ccccc1CNC(=O)C(=O)NCCC1CCCCN1S(=O)(=O)c1ccc(C)cc1 (stereo not drawn),34,.,2,-7,-16
O=C(CSc1cccc[n+]1[O-])c1cc2ccccc2o1,72*,3,0,.,-2
CC1(C)OC(=O)N(c2ccccc2)C12C=Cc1cc(Br)ccc1O2 (stereo not drawn),9,11,36*,-6,-16
CC1CCCN(C2=C(NS(=O)(=O)c3ccc(Cl)cc3)C(=O)c3ccccc3C2=O)C1 (stereo not drawn),30,8,-2,0,-20
O=c1c2cc(Br)ccc2nc2n1CCCCC2,17,1,-16,.,-21
COC(=O)C1=C(C)N(Cc2ccc(C(F)(F)F)cc2)C(=NCc2ccc(OC)cc2)NC1c1ccccc1 (stereo not drawn),.,.,.,-2,.
COc1cc(/C=N/NC(=O)CSc2cc(C)c(Br)cc2C)ccc1O,48*,1,8,-3,7
O=C(c1ccccc1)N1CCN(c2ccc(Cl)cc2)CC1,0,20*,4,-2,-10
COc1ccc(OC)c(S(=O)(=O)Nc2ccccc2SC)c1,5,14*,5,-9,-14
N#Cc1nc(Cc2ccccc2)oc1N1CCC(Cc2ccccc2)CC1,15,4,14,-1,-8
CC(=O)N(C)c1ccc(OCC(O)Cn2c3ccc(Cl)cc3c3cc(Cl)ccc32)cc1 (stereo not drawn),17,3,67*,-8,31
SMILES,OX1R antag-1,GPR7 antagonist,CHO parental Ca,GalR3 antagonist,OX1R antag-2
CCCC(=O)N(Cc1cc2cccc(C)c2[nH]c1=O)c1ccccc1OC,15,21*,-16,1,-3
CCN(CC)c1ccc(/C=C/c2cc(-c3ccccc3)c3ccccc3n2)cc1,6,2,38*,-5,5
CCOc1ccccc1C(=O)Nc1cc(C(=O)NCC(C)C)ccc1Cl,48*,-9,-2,.,-16
Cc1onc(-c2ccccc2Cl)c1C(=O)NCCn1c(C)cc2ccccc21,46*,7,-3,.,7
CN(C(=S)Nc1ccc(Oc2ccccc2)cc1)C1CCCCC1,34,-7,29*,-1,-8
Cc1ccc(NC2CCCN(C(=O)c3cccc4nccnc34)C2)cc1C (stereo not drawn),48,-8,-6,3,-4
Cc1nn2c(CN(C(=O)COc3ccccc3)c3ccccc3)nnc2c2ccccc12,62*,-12,-10,-7,0
CCNC(=O)N1CCN(c2ccc(N3CCN(C(=O)NCC)[C@H](C)C3)c(C)c2)[C@H](C)C1,.,.,.,-6,.
CC(NCc1ccc(S(N)(=O)=O)cc1)C(=O)Nc1ccc([N+](=O)[O-])cc1Cl (stereo not drawn),66*,2,-3,-3,-5
CN(Cc1ccccc1)C(=O)C1CCN(S(=O)(=O)c2cccc3nsnc23)CC1,30,5,-9,0,-22
